Columns and labels:
HeLa [1] = assay: Antiproliferative activity against human HeLa cells assessed as inhibition of cell survival after 72 hrs by MTT method; type: functional, cell-based
In short: (§1)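 HeLa (2000 cells/well) or LS174 (5000 cells/well) seeded in RPMI-1640 with 10% FBS, 3 mmol/L L-glutamine, 25 mM Hepes, pH 7.2; five concentrations added after 20 h from 10 mM DMSO stocks, each in triplicate. MTT 72 h after dosing, 4 h at 37 °C, SDS solubilization, A570 next day. Blank-subtracted survival vs control; IC50 is the mean of three experiments.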

K562 = assay: Antiproliferative activity against human K562 cells assessed as inhibition of cell survival after 72 hrs by MTT method; type: functional, cell-based; conditions: K562, 72 h
In short: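 K562 grown in suspension at 3000 cells/well in RPMI-1640 with 10% FBS, 3 mmol/L L-glutamine, 25 mM Hepes, pH 7.2. Five concentrations added 2 h after seeding from 10 mM DMSO stocks, in triplicate. MTT read 72 h later, SDS solubilization, A570. IC50 taken from blank-subtracted survival relative to control, mean of three experiments.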

[2] = Antiproliferative activity against human LS 174T cells assessed as inhibition of cell survival after 72 hrs by MTT method; type: functional, cell-based; conditions: LS174T; in short: as §1
HeLa [3] = assay: Cell cycle arrest in human HeLa cells assessed as accumulation at sub-G1 phase at 2 times IC50 after 72 hrs using propidium iodide staining by flow cytometry (reference value: 9.85%); type: functional
In short: (§2)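 HeLa cells, 5×10⁵ per aliquot, treated at two times the 72 h IC50 for 24, 48 or 72 h alongside untreated controls. Fixed in 70% ethanol on ice for one week, given RNase A at 37 °C for 30 min, then PI for at least 30 min. Flow cytometry with 488 nm excitation, FL2 at 585/42 nm, doublets excluded, 20,000 events per sample.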

HeLa [4] = assay: Cell cycle arrest in human HeLa cells assessed as accumulation at G1 phase at 2 times IC50 after 24 hrs using propidium iodide staining by flow cytometry (reference value: 46.78%); type: functional; in short: as §2
HeLa [5] = assay: Cell cycle arrest in human HeLa cells assessed as accumulation at G2/M phase at 2 times IC50 after 24 hrs using propidium iodide staining by flow cytometry (reference value: 25.97%); type: functional; in short: as §2
HeLa [6] = assay: Cell cycle arrest in human HeLa cells assessed as accumulation at G1 phase at 2 times IC50 after 72 hrs using propidium iodide staining by flow cytometry (reference value: 49.90%); type: functional; in short: as §2
HeLa [7] = assay: Cell cycle arrest in human HeLa cells assessed as accumulation at S phase at 2 times IC50 after 24 hrs using propidium iodide staining by flow cytometry (reference value: 24.47%); type: functional; in short: as §2
HeLa [8] = assay: Cell cycle arrest in human HeLa cells assessed as accumulation at G1 phase at 2 times IC50 after 48 hrs using propidium iodide staining by flow cytometry (reference value: 51.32%); type: functional; in short: as §2
HeLa [9] = assay: Cell cycle arrest in human HeLa cells assessed as accumulation at G2/M phase cell at 2 times IC50 at 2 times IC50 after 48 hrs using propidium iodide staining by flow cytometry (reference value: 22.05%); type: functional; in short: as §2
HeLa [10] = assay: Cell cycle arrest in human HeLa cells assessed as accumulation at sub-G1 phase at 2 times IC50 after 24 hrs using propidium iodide staining by flow cytometry (reference value: 3.34%); type: functional; in short: as §2
HeLa [11] = assay: Cell cycle arrest in human HeLa cells assessed as accumulation at S phase at 2 times IC50 after 72 hrs using propidium iodide staining by flow cytometry (reference value: 22.53%); type: functional; in short: as §2
HeLa [12] = assay: Cell cycle arrest in human HeLa cells assessed as accumulation at sub-G1 phase at 2 times IC50 after 48 hrs using propidium iodide staining by flow cytometry (reference value: 6.87%); type: functional; in short: as §2
HeLa [13] = assay: Cell cycle arrest in human HeLa cells assessed as accumulation at S phase at 2 times IC50 after 48 hrs using propidium iodide staining by flow cytometry (reference value: 20.14%); type: functional; in short: as §2
HeLa [14] = assay: Cell cycle arrest in human HeLa cells assessed as accumulation at G2/M phase cell at 2 times IC50 after 72 hrs using propidium iodide staining by flow cytometry (reference value: 17.57%); type: functional; in short: as §2

Row | Structure (SMILES) | IC50 (HeLa [1]) [µM] | IC50 (K562) [µM] | IC50 [2] [µM] | also measured
1 | O=C(O)/C=C/C(=O)c1ccccc1 | 30.6 | 30.2 | 45.5 | 
2 | CCc1ccc(C(=O)/C=C/C(=O)O)cc1 | 27.8 | 5.53 | 21 | 
3 | CC(C)c1ccc(C(=O)/C=C/C(=O)O)cc1 | 4.9 | 5.56 | 25.7 | 
4 | CCCCc1ccc(C(=O)/C=C/C(=O)O)cc1 | 4.78 | 4.95 | 6.74 | 
5 | CC(C)(C)c1ccc(C(=O)/C=C/C(=O)O)cc1 | 5.1 | 4.33 | 8.74 | 
6 | CCCCCCCCCCCCc1ccc(C(=O)/C=C/C(=O)O)cc1 | 5.82 | 4.01 | 7.85 | 
7 | Cc1ccc(C(=O)/C=C/C(=O)O)c(C)c1 | 6.06 | 5.35 | 7.08 | 
8 | Cc1ccc(C)c(C(=O)/C=C/C(=O)O)c1 | 7.86 | 5.9 | 22 | 
9 | Cc1ccc(C(=O)/C=C/C(=O)O)cc1C | 7.28 | 5.62 | 12.1 | 
10 | O=C(O)/C=C/C(=O)c1ccc2c(c1)CCCC2 | 7.01 | 5.6 | 17.6 | 
11 | CCc1ccc(C(C)C)cc1C(=O)/C=C/C(=O)O | 4.89 | 1.36 | 5.94 | 
12 | CC(C)c1ccc(C(=O)/C=C/C(=O)O)c(C(C)C)c1 | 4.06 | 4.68 | 5.36 | 
13 | CC(C)c1ccc(C(C)C)c(C(=O)/C=C/C(=O)O)c1 | 4.75 | 3.28 | 6.23 | 
14 | CCc1cc(CC)c(C(=O)/C=C/C(=O)O)c(CC)c1 | 6.53 | 4.01 | 7.28 | 
15 | CC(C)c1cc(C(C)C)c(C(=O)/C=C/C(=O)O)c(C(C)C)c1 | 6.1 | 4.67 | 8.28 | 
16 | CCc1c(C(=O)/C=C/C(=O)O)cc(C(C)C)cc1C(C)C | 7.61 | 5.1 | 12.3 | 
17 | Cc1cc(C2CCCCC2)c(C)cc1C(=O)/C=C/C(=O)O | 2.38 | 4.24 | 6.64 | 
18 | O=C(O)/C=C/C(=O)c1cc(C2CCCCC2)ccc1C1CCCCC1 | 1.26 | 3.32 | 4.28 | Activity (HeLa [3]): 21.71%; Activity (HeLa [4]): 39.98%; Activity (HeLa [5]): 15.36%; Activity (HeLa [6]): 38.3%; Activity (HeLa [7]): 32.67%; Activity (HeLa [8]): 36.94%; Activity (HeLa [9]): 16.73%; Activity (HeLa [10]): 12.64%; Activity (HeLa [11]): 24.2%; Activity (HeLa [12]): 15.79%; Activity (HeLa [13]): 31.66%; Activity (HeLa [14]): 16.57%
19 | Cc1ccc(C(=O)/C=C/C(=O)O)c(Cl)c1 | 7.6 | 14.6 | 27.7 | 
20 | O=C(O)/C=C/C(=O)c1ccc(F)cc1 | 28.4 | 16.9 | 33.8 | 
21 | O=C(O)/C=C/C(=O)c1ccc(Cl)cc1 | 25.4 | 21.7 | 28.7 | 
22 | O=C(O)/C=C/C(=O)c1ccc(Br)cc1 | 18.7 | 11.2 | 27.1 | 
23 | O=C(O)/C=C/C(=O)c1ccc(Cl)cc1Cl | 62.9 | 58.5 | > 100 | 
24 | COc1ccc(C(=O)/C=C/C(=O)O)cc1 | 27.4 | 12.3 | 34.7 | 
25 | COc1ccc(C(=O)/C=C/C(=O)O)c(OC)c1OC | 96.2 | > 100 | > 100 | 
26 | Cc1ccc(C(=O)/C=C/C(=O)O)cc1 | 7.62 | 9.17 | 28.4 | 
27 | O=C(O)/C=C/C(=O)c1ccc(Cl)c(Cl)c1 | 28.3 | 23.2 | 32.3 | 

From ChEMBL document CHEMBL1806386, “Antiproliferative activity of aroylacrylic acids. Structure-activity study based on molecular interaction fields” (Eur J Med Chem, 2011)
